Source: ChEMBL document CHEMBL5338774, “Quinazoline-2-Carboxamides as Selective PET Radiotracers for Matrix Metalloproteinase-13 Imaging in Atherosclerosis” (J Med Chem, 2023)

What was measured:
[1] = Stability of compound in 10% EtOH/saline assessed as compound degradation measured upto 75 mins by analytical radio-HPLC analysis; assay type: physicochemical; conditions: buffer, 1.25 h
How it was run: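 Radiotracer formulated in 10% EtOH/0.9% saline was held at room temperature up to 75 min. Samples were analysed by analytical radio-HPLC (C18, 0.1 M ammonium formate/ACN gradient, 1 mL·min⁻¹).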

[2] = Drug distribution in western atherogenic diet fed ApoE-/- mouse pancreas at […], iv administered as bolus injection measured for 30 mins by gamma counter analysis; assay type: ADME, organism-based; conditions: in vivo, 0.5 h
How it was run: (§1)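 Diet-fed male ApoE-/- mice (39 ± 5 g, n = 4-6) under 2% isoflurane received radiotracer (~7.5 MBq, 100-200 µL) IV by tail-vein bolus over 30 s. After 30 min, blood was taken by cardiac puncture, then PBS/formalin perfusion and organ dissection. Uptake is decay-corrected %ID normalized to tissue mass (%ID/g).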

[3] = Drug distribution in western atherogenic diet fed ApoE-/- mouse blood assessed as compound remaining at […], iv administered as bolus injection measured for 30 mins by gamma counter analysis; assay type: ADME, organism-based; conditions: in vivo, 0.5 h; how it was run: as §1
[4] = Stability in western atherogenic diet fed ApoE-/- mouse plasma assessed as intact compound level at ~75 MBq, iv administered as bolus injection pretreated with 6-fluoro-N-(4-fluoro-3-methylphenyl)methyl)-5-(2-fluoroethoxy)-4-oxo-3,4-dihydroquinazoline-2-carboxamide followed by tracer addition and measured after 30 mins by gamma counter analysis; assay type: ADME, organism-based; conditions: read-out: Stability
How it was run: (§2)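 Blood was drawn by cardiac puncture into K₂EDTA tubes 30 min after IV radiotracer in diet-fed ApoE-/- mice. Optional IV pretreatment 15 min before: unlabelled analogue 2.5 mg/kg or WAY170523 7.5 mg/kg. Pooled protein-free plasma was spiked with standard and run on radio-HPLC (C18, ammonium formate/ACN). Fractions were collected each minute and gamma-counted to give the parent fraction.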

[5] = Drug distribution in western atherogenic diet fed ApoE-/- mouse kidney at […], iv administered as bolus injection measured for 60 mins by PET analysis; assay type: ADME, organism-based; conditions: in vivo, 1 h
How it was run: (§3)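 A 10 min transmission scan preceded tail-vein IV bolus of radiotracer (~7.5 MBq, over 30 s) in diet-fed ApoE-/- mice. Dynamic whole-body PET ran for 60 min (4×15 s, 4×1 min, 11×5 min frames), corrected for attenuation and scatter, 3D-OSEM/MAP reconstruction. Volumetric organ ROIs gave %ID·cc⁻¹ time-activity curves; n = 2 per group.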

[6] = Drug distribution in western atherogenic diet fed ApoE-/- mouse bone at […], iv administered as bolus injection measured for 30 mins by gamma counter analysis; assay type: ADME, organism-based, Bone element; conditions: in vivo, 0.5 h; how it was run: as §1
[7] = Stability in western atherogenic diet fed ApoE-/- mouse plasma assessed as intact compound level at ~75 MBq, iv administered as bolus injection pretreated with N-(2-(4-(N-benzyl-N-(2-(hydroxycarbamoyl)-4,6-dimethylphenyl)sulfamoyl)phenoxy)ethyl)benzofuran-2-carboxamide followed by tracer addition and measured after 30 mins by gamma counter analysis; assay type: ADME, organism-based; conditions: read-out: Stability; how it was run: as §2
[8] = Drug distribution in western atherogenic diet fed ApoE-/- mouse spleen at […], iv administered as bolus injection measured for 30 mins by gamma counter analysis; assay type: ADME, organism-based; conditions: in vivo, 0.5 h; how it was run: as §1
[9] = Stability in western atherogenic diet fed ApoE-/- mouse plasma assessed as intact compound level at ~75 MBq, iv administered as bolus injection and measured after 30 mins by gamma counter analysis; assay type: ADME, organism-based; conditions: read-out: Stability; how it was run: as §2
[10] = Drug distribution in western atherogenic diet fed ApoE-/- mouse blood assessed as compound remaining at 14 to 16 MBq, iv administered as bolus injection measured for 150 mins by gamma counter analysis; assay type: ADME, organism-based; conditions: in vivo, 2.5 h, dose 14-16 MBq
[11] = Drug distribution in western atherogenic diet fed ApoE-/- mouse aortic plaques at […], iv administered as bolus injection pretreated with 6-fluoro-N-(4-fluoro-3-methylphenyl)methyl)-5-(2-fluoroethoxy)-4-oxo-3,4-dihydroquinazoline-2-carboxamide for 15 mins followed by tracer addition and measured after 30 mins by Oil Red O staining based autoradiography; assay type: ADME, organism-based, Aorta; conditions: in vivo, 0.5 h
How it was run: (§4)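 Male ApoE-/- mice were fed a western atherogenic diet from 8 weeks of age for 13-16 weeks. Radiotracer (~7.5 MBq) was given IV by tail-vein bolus over 30 s. Blocking: unlabelled tracer analogue (2.5 mg/kg; DMA/propylene glycol/PEG400/water) or WAY170523 (7.5 mg/kg; DMSO/PEG400/water), both IV 15 min before. At 30 min, perfused aortae were exposed to a phosphor screen for 10 half-lives (%ID·mm⁻²), with ORO staining.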

[12] = Drug excretion in western atherogenic diet fed ApoE-/- mouse urine at […], iv administered as bolus injection measured for 60 mins by PET analysis; assay type: ADME, organism-based; conditions: in vivo, 1 h; how it was run: as §3
[13] = Octanol/PBS distribution coefficient, logD of compound at pH 7.4 incubated for 10 mins under shaking condition by gamma counter analysis; assay type: physicochemical
How it was run: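 Radiotracer partitioning between 1-octanol and 1× PBS at pH 7.4. Mean ± standard error of two independent experiments, each in quadruplicate.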

[14] = Drug distribution in western atherogenic diet fed ApoE-/- mouse liver at […], iv administered as bolus injection measured for 60 mins by PET analysis; assay type: ADME, organism-based; conditions: in vivo, 1 h; how it was run: as §3
[15] = Drug distribution in western atherogenic diet fed ApoE-/- mouse aortic plaques at […], iv administered as bolus injection pretreated with N-(2-(4-(N-benzyl-N-(2-(hydroxycarbamoyl)-4,6-dimethylphenyl)sulfamoyl)phenoxy)ethyl)benzofuran-2-carboxamide for 15 mins followed by tracer addition and measured after 30 mins by Oil Red O staining based autoradiography; assay type: ADME, organism-based, Aorta; conditions: in vivo, 0.5 h; how it was run: as §4
[16] = Drug distribution in western atherogenic diet fed ApoE-/- mouse aortic plaques assessed as reduction in radioactivity at […], iv administered as bolus injection pretreated with N-(2-(4-(N-benzyl-N-(2-(hydroxycarbamoyl)-4,6-dimethylphenyl)sulfamoyl)phenoxy)ethyl)benzofuran-2-carboxamide for 15 mins followed by tracer addition and measured after 30 mins by Oil Red O staining based autoradiography relative to control; assay type: ADME, organism-based, Aorta; parameters: scale not given: the % may be the effect or the level left; conditions: in vivo, 0.5 h; how it was run: as §4
[17] = Drug distribution in western atherogenic diet fed ApoE-/- mouse liver at […], iv administered as bolus injection measured for 30 mins by gamma counter analysis; assay type: ADME, organism-based; conditions: in vivo, 0.5 h; how it was run: as §1
[18] = Drug distribution in western atherogenic diet fed ApoE-/- mouse brain at […], iv administered as bolus injection measured for 30 mins by gamma counter analysis; assay type: ADME, organism-based; conditions: in vivo, 0.5 h; how it was run: as §1
[19] = Drug distribution in western atherogenic diet fed ApoE-/- mouse muscle tissue at […], iv administered as bolus injection measured for 30 mins by gamma counter analysis; assay type: ADME, organism-based; conditions: in vivo, 0.5 h; how it was run: as §1
[20] = Drug distribution in western atherogenic diet fed ApoE-/- mouse lung at […], iv administered as bolus injection measured for 30 mins by gamma counter analysis; assay type: ADME, organism-based; conditions: in vivo, 0.5 h; how it was run: as §1
[21] = Drug distribution in western atherogenic diet fed ApoE-/- mouse aortic plaques assessed as reduction in radioactivity at […], iv administered as bolus injection pretreated with 6-fluoro-N-(4-fluoro-3-methylphenyl)methyl)-5-(2-fluoroethoxy)-4-oxo-3,4-dihydroquinazoline-2-carboxamide for 15 mins followed by tracer addition and measured after 30 mins by Oil Red O staining based autoradiography relative to control; assay type: ADME, organism-based, Aorta; parameters: scale not given: the % may be the effect or the level left; conditions: in vivo, 0.5 h; how it was run: as §4
[22] = Drug distribution in western atherogenic diet fed ApoE-/- mouse fat tissue at […], iv administered as bolus injection measured for 30 mins by gamma counter analysis; assay type: ADME, organism-based, Adipose tissue; conditions: in vivo, 0.5 h; how it was run: as §1
[23] = Drug distribution in western atherogenic diet fed ApoE-/- mouse aortic plaques at […], iv administered as bolus injection measured for 30 mins by Oil Red O staining based autoradiography; assay type: ADME, organism-based, Aorta; conditions: in vivo, 0.5 h; how it was run: as §4
[24] = Drug distribution in western atherogenic diet fed ApoE-/- mouse myocardium assessed as myocardial retention at […], iv administered as bolus injection measured for 60 mins by PET analysis; assay type: ADME, organism-based; conditions: in vivo, 1 h; how it was run: as §3
[25] = Drug distribution in western atherogenic diet fed ApoE-/- mouse myocardium assessed as compound remaining at […], iv administered as bolus injection measured for 30 mins by gamma counter analysis; assay type: ADME, organism-based; conditions: in vivo, 0.5 h; how it was run: as §1
[26] = Drug distribution in western atherogenic diet fed ApoE-/- mouse stomach at […], iv administered as bolus injection measured for 30 mins by gamma counter analysis; assay type: ADME, organism-based; conditions: in vivo, 0.5 h; how it was run: as §1
[27] = Tmax in western atherogenic diet fed ApoE-/- mouse blood at […], iv administered as bolus injection measured for 60 mins by PET analysis; assay type: ADME, organism-based; conditions: in vivo, 1 h; how it was run: as §3
[28] = Drug distribution in western atherogenic diet fed ApoE-/- mouse intestine at […], iv administered as bolus injection measured for 60 mins by PET analysis; assay type: ADME, organism-based; conditions: in vivo, 1 h; how it was run: as §3
[29] = Drug distribution in western atherogenic diet fed ApoE-/- mouse urinary bladder at […], iv administered as bolus injection measured for 60 mins by PET analysis; assay type: ADME, organism-based; conditions: in vivo, 1 h; how it was run: as §3
[30] = Drug distribution in western atherogenic diet fed ApoE-/- mouse kidney at […], iv administered as bolus injection measured for 30 mins by gamma counter analysis; assay type: ADME, organism-based; conditions: in vivo, 0.5 h; how it was run: as §1
[31] = Drug distribution in western atherogenic diet fed ApoE-/- mouse intestine at […], iv administered as bolus injection measured for 30 mins by gamma counter analysis; assay type: ADME, organism-based; conditions: in vivo, 0.5 h; how it was run: as §1

SMILES	Stability [1]	Drug uptake [2]	Drug uptake [3] [% ID/g]	Drug uptake [5] [%ID/cc]	Drug uptake [6]	Drug uptake [8]	remaining at 0.5 h [9] [%]	logD at 10 min [13]	Drug uptake [14] [%ID/cc]	Drug uptake [17] [% ID/g]	Drug uptake [18]	Drug uptake [19]	Drug uptake [20]	Drug uptake [22]	Drug uptake [23] [%ID.m^-2]	Drug uptake [24] [%ID/cc]	Drug uptake [25]	Drug uptake [26]	Tmax [27] [min]	other results
Cc1cc(CNC(=O)c2nc3ccc(F)c(OCC[18F])c3c(=O)[nH]2)ccc1F	Stable	2.14 % ID/g	3.28	4.42	~ 2 % ID/g	~ 2 % ID/g	78	3.09	6.43	3.32	~ 2 % ID/g	~ 2 % ID/g	~ 2 % ID/g	~ 2 % ID/g	270	< 0.5	~ 1 % ID/g	~ 2 % ID/g	0.625	remaining at 0.5 h [4]: 78%; remaining at 0.5 h [7]: 87%; Drug uptake [10]: Active; Drug uptake [11]: 208.2 %ID.m^-2; Drug excretion [12]: Active; Drug uptake [15]: 173.4 %ID.m^-2; Activity [16]: 36%; Activity [21]: 23%
[11CH3]Oc1cccc(CNC(=O)c2nc3ccc(F)c(OCCc4ccc(C(=O)O)cc4)c3c(=O)[nH]2)c1	Stable	~ 2 % ID/g	0.49	21.01	~ 2 % ID/g	2.11 % ID/g	86	1.16	25.29	7.29	~ 2 % ID/g	~ 2 % ID/g	~ 2 % ID/g	~ 2 % ID/g	52.97	< 0.5	~ 1 % ID/g	~ 2 % ID/g	0.625	Drug uptake [28]: Active; Drug uptake [29]: Not Active; Drug uptake [30]: 30.95 % ID/g; Drug uptake [31]: 53.05 % ID/g
